High-throughput results as filed in PubChem BioAssay.
Only some compounds are listed: those with a hit (about 4.6% of all), similar ones and a draw of the others.
TAAR1 antagonist: antagonists of human TAAR1; Q96RJ0; CHO RD-HGA16 TAAR1, Fluo-8 calcium fluorescence, antagonist; inhibition, % at 3 µM; 360,000 compounds, 1.5% hits;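 active = inhibition above a per-plate cutoff, the mean inhibition of test compounds on that plate plus 3 SD, cut at about 49% in these data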
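System: RD-HGA16 CHO cells with stable hTAAR1 and Gα16 | Probe or stimulus: EC80 β-phenethylamine stimulus | Dosing: 3 µM, single point | Times: Dye loading 75 min at 37 °C, then 30 min room temperature | Measured by: Fluo-8 calcium-sensitive fluorescence | Read-out basis: % inhibition of agonist calcium response | Replicates: n of 1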
GPR7 antag: antagonists of human GPR7 (neuropeptides B/W receptor 1) | GPR7-expressing cells, fluorescence antagonist assay | inhibition, % at 4.4 µM | 290,000 compounds, 1.1% hits | AID 1861; in the data active = inhibition above about 16%, passing the limit was not always enough;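 also: cells stimulated with the agonist NPW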
OX1R antag-1: blocks the human orexin 1 receptor | OX1R-expressing cells, FRET antagonist read-out | inhibition, % at 6.6 µM | 330,000 compounds, 1.8% hits; in the data active = inhibition mostly above about 38%, no sharp cut-off; inactive = mostly below about 40%
Target sequence (O43613 whole entry, looked up): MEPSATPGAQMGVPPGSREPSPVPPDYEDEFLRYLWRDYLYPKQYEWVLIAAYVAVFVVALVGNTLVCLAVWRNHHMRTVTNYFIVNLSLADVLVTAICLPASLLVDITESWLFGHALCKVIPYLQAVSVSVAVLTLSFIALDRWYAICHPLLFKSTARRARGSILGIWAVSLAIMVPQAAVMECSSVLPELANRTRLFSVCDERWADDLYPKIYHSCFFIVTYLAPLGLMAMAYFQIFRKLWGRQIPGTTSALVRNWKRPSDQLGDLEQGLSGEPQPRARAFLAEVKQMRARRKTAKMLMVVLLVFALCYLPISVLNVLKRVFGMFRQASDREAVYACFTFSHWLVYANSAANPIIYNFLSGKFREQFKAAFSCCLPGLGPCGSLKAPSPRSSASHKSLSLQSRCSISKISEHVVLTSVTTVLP
CHO parental Ca: counter-screen for OX1R antagonists: effect in parental CHO cells; inhibition, % at 5.6 µM; parental CHO-K1, ATP-induced calcium, Fluo-8 fluorescence; 330,000 compounds, 0.63% hits;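 active = inhibition above that plate's mean sample inhibition plus 3 SD, cut at about 26% in these data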
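test system = CHO parental line | reagent = ATP stimulus | measured by = intracellular calcium via Fluo-8 no-wash fluorescent dye | control set = ATP and no-ATP DMSO wells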
OX1R antag-2: human HCRTR1 antagonism | O43613 | CHO/OX1R cells, Fluo-8 calcium fluorescence, orexin A | inhibition, % at 5 µM | 330,000 compounds, 0.43% hits | AID 434989;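 active = inhibition above its plate's threshold, mean inhibition of all tested compounds on the plate plus 3 SD, cut at about 37% in these data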
TAAR1 agonist: agonists of human TAAR1. 360,000 compounds, 0.99% hits. activation, % at 3 µM. CHO RD-HGA16 TAAR1, Fluo-8 calcium fluorescence; vehicle wells 0%, saturating PEA agonist 100%. Q96RJ0;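 active = activation above the mean activation of all test compounds in the run plus 3 SD, cut at about 38% in these data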
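Test system: RD-HGA16 (CHO) cells co-expressing Gα16 and hTAAR1 / Benchmarks: DMSO vehicle as 0%, PEA at EC100 as 100% / Repeats: no replicates (n 1) / Measure: % activation from peak over basal fluorescence ratio, DMSO-to-PEA scaled / Timing: 17-24 h plating, Fluo-8 75 min 37 °C, 30 min RT / Technique: kinetic Fluo-8 calcium fluorescence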
GPR7 antag cf: human GPR7 antagonism, confirmation assay. shares compounds with GPR7 antag. GPR7-expressing cells, calcium fluorescence antagonist mode. inhibition, % at 4.4 µM. 2,400 compounds, 52% hits. AID 1952; in the data active = inhibition above about 24%;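 also: stimulated with the GPR7 agonist NPW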
MCHR1 antagonist: counter-screen for GPR7 antagonists: antagonists of human MCHR1. shares compounds with GPR7 antag. inhibition, % at 4.4 µM. 2,400 compounds, 62% hits. MCHR1-expressing cells, fluorescence antagonist assay. AID 2148; in the data active = inhibition above about 22%
Each line names hits and unclear results; the compound was inactive in the other large screens (follow-up assays come after a bar, where shown).

CCN(CC)c1ccc(S(=O)(=O)N2CCOCC2)cc1NC(=O)CNCc1ccccc1	GPR7 antag 24 | GPR7 antag cf 31 | MCHR1 antagonist 29
C=CCCC(=O)NC1CC(C)(C)Cc2c1cnn2-c1ccc(OC)cc1 (stereo not drawn)	GPR7 antag 26 | GPR7 antag cf inactive | MCHR1 antagonist inactive
COC(=O)c1cc(S(=O)(=O)N2CCN(c3ccc(C(C)=O)cc3)CC2)cn1C	GPR7 antag 25 | GPR7 antag cf inactive | MCHR1 antagonist 41
CCOC(=O)C1CCN(C(=O)CCCNC(=O)Cn2cnc3sc(C)c(C)c3c2=O)CC1	none
S=C(NCc1ccc(Cl)cc1)NC1CCN(Cc2ccccc2)CC1	GPR7 antag 25, TAAR1 agonist 51 | GPR7 antag cf 40 | MCHR1 antagonist 64
CCN(C(=O)CSc1n[nH]c(N)n1)c1cccc2ccccc12	none (no result: GPR7 antag)
O=S(=O)(NCCCSc1ccccc1)c1ccccc1F	GPR7 antag 25 | GPR7 antag cf inactive | MCHR1 antagonist inactive
Cc1ccccc1OCCn1c(=O)sc2ccccc21	GPR7 antag 21 | GPR7 antag cf inactive | MCHR1 antagonist 37
COc1ccc(N2CCN(c3oc(COc4ccccc4)nc3C#N)CC2)cc1	GPR7 antag 44 | GPR7 antag cf 49 | MCHR1 antagonist 46
O=C(CCC(=O)N1CCSc2ccccc21)Nc1ccc(F)cc1	GPR7 antag 32 | GPR7 antag cf inactive | MCHR1 antagonist inactive
COc1ccc(NC(=O)c2ccc(S(=O)(=O)C(F)F)cc2)c(OC)c1	none
Cc1noc(C)c1S(=O)(=O)N1CCCC(C(=O)N2CCN(C3CCCCC3)CC2)C1 (stereo not drawn)	none
CCN(CC(=O)NCc1cccs1)C(=O)c1cccc(S(=O)(=O)NCc2ccccc2)c1	none (no result: GPR7 antag)
CC1CN/C(=C\C(=O)c2ccccc2)C(=O)N1 (stereo not drawn)	GPR7 antag 30 | GPR7 antag cf inactive | MCHR1 antagonist inactive
CC(C)Cc1ccc(C(C)C(=O)OCC(=O)c2c[nH]c3ccccc23)cc1 (stereo not drawn)	GPR7 antag 34, CHO parental Ca 75, OX1R antag-2 39, TAAR1 agonist 55 | GPR7 antag cf 67 | MCHR1 antagonist 78
Cc1ccc(-c2nn(-c3ccccc3)cc2CNCc2ccccc2)cc1	GPR7 antag 23 | GPR7 antag cf 41 | MCHR1 antagonist 53
O=C(Cc1ccccc1)Nc1nccs1	none
CC(C)COC(=O)N1CCCCC1c1cc(C(=O)N2CCOCC2)no1 (stereo not drawn)	none (no result: GPR7 antag, OX1R antag-1, CHO parental Ca, OX1R antag-2)
O=C(Nc1cccc2ccccc12)c1ccc([N+](=O)[O-])cc1	GPR7 antag 41.7 | GPR7 antag cf inactive | MCHR1 antagonist inactive
CCn1c(S(=O)(=O)O)nc2ccccc21	none
CC1(c2cccc(Br)c2)NC(=O)N(CC(=O)Nc2ccc(F)cc2)C1=O (stereo not drawn)	none
COc1ccc(NC(=O)Nc2cccc([N+](=O)[O-])c2)cc1Cl	GPR7 antag 35, OX1R antag-1 74 | GPR7 antag cf 38 | MCHR1 antagonist 59
COc1cccc(C(c2nnnn2Cc2ccco2)N2CCN(c3cccc(C)c3C)CC2)c1OC (stereo not drawn)	GPR7 antag 23 | GPR7 antag cf inactive | MCHR1 antagonist 60
CCn1c(COc2ccc(C)cc2)nnc1SCC(=O)NCc1ccco1	GPR7 antag 24 | GPR7 antag cf inactive | MCHR1 antagonist inactive
N=c1c(C(=O)NCCc2ccccc2)cc2c(=O)n3ccccc3nc2n1Cc1ccco1	GPR7 antag 28 | GPR7 antag cf 52 | MCHR1 antagonist 49
Cc1cnc(Sc2ncccc2[N+](=O)[O-])nc1	none
COc1ccc(N2CCN(c3oc(COc4ccc(Cl)cc4)nc3C#N)CC2)cc1	GPR7 antag 39 | GPR7 antag cf 40 | MCHR1 antagonist 33
